Where two headings read alike, the source gives them in different places.
Key:
cytochrome P450 system = conditions: cited from earlier work
[1] = in vivo, cited from earlier work
[2] = type: in vivo, human
Method in brief: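 HIV-1–infected patients aged 9–18 y, Tanner-stratified; one oral-solution dose of 8 mg/kg (max 600 mg) with water, fasted from 1 h before to 2 h after. Heparinised plasma sampled at 0–8 h (10 points) and assayed by reversed-phase HPLC-UV. Per-subject 1-compartment zero-order-absorption fit by weighted least squares gave kel and CL/F; Tmax by inspection; AUC 0–8 h.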

[3] = adults, cited from earlier work
[4] = children n = 22 (3 mo to 13 yrs), cited from earlier work
[5] = children receiving 8 mg/kg, primarily prepubescent; Jullien et al; cited from earlier work
[6] = adults receiving 600 mg (approximately 8 mg/kg); Weller et al; cited from earlier work
[7] = adults n = 12 (24–48 yrs), cited from earlier work
[8] = in vivo, po; cited from earlier work
HIV = conditions: 8 mg/kg twice daily with AZT or 3TC; previously untreated children; cited from earlier work

- share of the total AUC in the period after 8 hours ([2]; all subjects, estimated): < 3%
- Tmax ([2]; both, human, plasma, po, 8 mg/kg): 1 h
Compound: Nc1nc(NC2CC2)c2ncn([C@H]3C=C[C@@H](CO)C3)c2n1 [ABC, Abacavir]
- substrate or inhibitor of the cytochrome P450 system (cytochrome P450 system): not a substrate or inhibitor of the cytochrome P450 system
- oral clearance, adjusted for body size, higher for children than adults ([1]; po): approximately 2 times
- systemic exposure (AUC) in children lower than adult values [1]: approximately 50%
- Intersubject variation of CL/F referenced to body weight ([2]; all subjects): more than 8 fold
- AUC ([3]; recommended dose 300 mg twice daily): 5000 to 6000 ng·h/mL
- AUC ([3]; single-dose studies, 600 mg): 11000 to 16000 ng·h/mL
- AUC ([4]; single dose 4 mg/kg): 2800 ng·h/mL
- CL/F ([4]; single dose 4 mg/kg): 27.4 mL/min per kg
- Cmax ([4]; single dose 4 mg/kg): 1700 ng/mL
- t½ ([4]; single dose 4 mg/kg): 0.9 h
- AUC ([4]; single dose 8 mg/kg): 8100 ng·h/mL
- CL/F ([4]; single dose 8 mg/kg): 18.9 mL/min per kg
- Cmax ([4]; single dose 8 mg/kg): 3900 ng/mL
- t½ ([4]; single dose 8 mg/kg): 1.1 h
- mean CL/F [5]: 15.8 mL/min per kg
- mean CL/F [6]: 11.5 mL/min per kg
- AUC ([7]; single dose 4 mg/kg): 6000 ng·h/mL
- CL/F ([7]; single dose 4 mg/kg): 13.4 mL/min per kg
- Cmax ([7]; single dose 4 mg/kg): 2900 ng/mL
- t½ ([7]; single dose 4 mg/kg): 1.2 h
- CL/F ([7]; single dose 8 mg/kg (600 mg)): 10.2 mL/min per kg
- AUC ([7]; single dose 8 mg/kg): 15700 ng·h/mL
- Cmax ([7]; single dose 8 mg/kg): 4700 ng/mL
- t½ ([7]; single dose 8 mg/kg): 1.7 h
- amount eliminated unchanged in the urine [8]: < 5%
- reduction in viral load versus AZT/3TC combination (HIV): larger reduction in viral load
